Compounds with a hit are over-represented: about 2.6% of the library has one in this group of screens.
CHT allo act = allosteric activators of human choline transporter CHT; CHT-expressing cells, membrane potential dye, choline EC20; active compounds read high; LV-AA mutant CHT in HEK293 cells; B-score at 10 µM; 310,000 compounds, 0.49% hits; AID 488977;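 active means initial fluorescence not abnormally high and integrated response B-score, plate-corrected, over 3 SD above library mean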
Target sequence (Q9GZV3 whole entry, looked up): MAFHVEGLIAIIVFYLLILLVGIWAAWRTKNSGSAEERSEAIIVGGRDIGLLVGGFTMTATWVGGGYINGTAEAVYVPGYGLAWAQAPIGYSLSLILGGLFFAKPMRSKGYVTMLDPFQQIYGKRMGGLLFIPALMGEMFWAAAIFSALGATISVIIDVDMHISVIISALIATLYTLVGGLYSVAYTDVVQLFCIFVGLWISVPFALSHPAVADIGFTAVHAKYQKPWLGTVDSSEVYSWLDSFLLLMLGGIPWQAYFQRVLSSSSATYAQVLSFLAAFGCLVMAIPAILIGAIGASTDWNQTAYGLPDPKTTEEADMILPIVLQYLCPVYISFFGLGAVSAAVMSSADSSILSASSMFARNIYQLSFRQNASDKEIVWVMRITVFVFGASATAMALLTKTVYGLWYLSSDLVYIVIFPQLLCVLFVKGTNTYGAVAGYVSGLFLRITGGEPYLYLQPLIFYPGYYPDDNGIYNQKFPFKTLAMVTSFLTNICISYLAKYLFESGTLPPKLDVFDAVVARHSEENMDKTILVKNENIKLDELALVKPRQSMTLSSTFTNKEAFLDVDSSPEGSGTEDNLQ
PolyA inh = inhibitors of polyadenylation in S. cerevisiae. S. cerevisiae SKY197-pL101 polyadenylation reporter, beta-gal luminescence; efflux-impaired pdr1/pdr3 knockout yeast; score 100 = 6 SD above DMSO. activity score, % at 12 µM. 300,000 compounds, 0.02% hits;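 active means lowest replicate activity score at least 50, where 100 means six control SD above control mean; inconclusive means lowest score under 50 but half or more replicates reach 50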;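 further: yeast exposed to compound for 9 h at 30 °C; higher score means more reporter readthrough which indicates perturbed polyadenylation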
T cruzi inh = blocks replication of Trypanosoma cruzi | AID 1885 | T. cruzi beta-gal in NIH3T3, luminescence, 90 h | 300,000 compounds, 1.4% hits | inhibition, % (concentration not given with the values);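 active means mean inhibition across valid replicates above about 55%, limit read from the data; inconclusive means mean below that limit but half or more replicates reach it; inactive means mean below it, under half of replicates reach it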;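 further: signal also drops with host cell toxicity which is not excluded here; 0% = plate median of DMSO wells and 100% = zero luminescence signal; higher percent means less beta-gal luminescence so fewer parasites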
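System: mouse NIH/3T3 fibroblasts infected with β-gal-expressing T. cruzi Tulahuen C4 / Input: NIH/3T3 cells, 5,000 per well / Buffer or medium: Low-serum DMEM with 2% FBS / Probe or stimulus: 5000 reporter trypomastigotes per well / Schedule: ≥90 h infection period, 3 h prior cell attachment / Measured by: GalScreen luminescence, 60 min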
CHT block = inhibits the human high affinity choline transporter. Q9GZV3. CHT-expressing cells, membrane potential dye, choline response; active compounds read low. B-score at 10 µM. 310,000 compounds, 0.86% hits. AID 488975;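 active means B-score over 3 SD under the library average, and starting fluorescence ratio not unusually high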;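 further: choline stimulus applied at its EC90 after an EC20 pre-addition; B-score computed on integrated fluorescence ratio after choline addition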
* = called active by the depositor; i = inactive; u = inconclusive; x = not tested or not shown; ! = not active in a repeat.

SMILES	CHT allo act	PolyA inh	T cruzi inh	CHT block
CC(C)N(Cc1ccccc1)C(=O)C1CCCN(c2ncnc3c2nc2n3CCCCC2)C1 (stereo not given)	i	-2	5	i
Cc1cc(Sc2nc(N)ncc2[N+](=O)[O-])ncn1	i	0	61*	i
Cc1[nH]c2ccccc2c1CN1CCN(c2ccccn2)CC1	i	1	78*	i
CC(C)Oc1cccc(C(=O)C2CCCN(Cc3cnc(N4CCOCC4)s3)C2)c1 (stereo not given)	i	3	59*	i
COc1ccccc1CNC(=O)c1cc(-c2ccccc2C)n(CC2CC(c3cccc([N+](=O)[O-])c3)=NO2)n1 (stereo not given)	i	x	x	i
N=c1c2c(n(Cc3ccc(Br)cc3)c3c1CCC3)CCCC2	i	4	67*	i
CSc1nc(Cl)c(Cc2ccc(OC(C)C)cc2)c(N(C)C)n1	i	2	-33	i
O=[N+]([O-])c1ccc(/C=N/Nc2nc(N3CCCCCC3)nc(N3CCCCCC3)n2)o1	i	-35	76*	i
CC1=Nc2ccccc2/C1=C/c1nc(-c2ccc(C)s2)oc1O	i	-47	-5	i
CCN1CCN(c2ccc(S(=O)(=O)N3CCCCC3)cc2NC(=O)c2cc3ccccc3o2)CC1	i	-3	76*	i
COc1cc2ccccc2cc1C(=O)NNC(=O)c1ccccc1O	i	-11	57*	i
CCc1nnc(NS(=O)(=O)c2ccc(NC(=S)NC(=O)/C=C/c3ccccc3)cc2)s1	i	-19	-1	i
O=C(Cn1nc(-c2ccccc2)c2ccccc2c1=O)Nc1ccc(O)cc1	i	9	-2	i
CCOC(=O)/C(=N\Nc1ccc(Cl)cc1)c1csc(Nc2ccccc2)n1	i	-10	65*	i
Cc1noc(/C=C/c2cccnc2)c1[N+](=O)[O-]	i	-52	59*	i
O=C1CCC(C(=O)Nc2ccccc2N2CCOCC2)=NN1	i	-1	5	i
Cc1ccc(O)c(N=Nc2ccccc2)n1	i	-20	11	i
Cc1cc(Nc2ccc([N+](=O)[O-])cc2)c2ccccc2n1	i	3	4	i
COc1ccc(CN(C)CC2CCCN(CCc3ccccc3C)C2)cc1O (stereo not given)	i	6	31	i
Cc1[nH]c2ccccc2c1CCN(Cc1cccnc1)C(=S)Nc1ccc(F)cc1	i	12	41	i
O=C1C(NS(=O)(=O)c2ccc(Br)cc2)=C(N2CCCCC2)C(=O)c2ccccc21	i	11	22	i
O=C1c2ccccc2N2C(=O)c3ccccc3[C@H]2N1c1ccccc1	i	9	0	i
O=[N+]([O-])c1ccc(N2CCN(S(=O)(=O)c3ccc(Cl)c(Cl)c3)CC2)cc1NCCN1CCOCC1	i	-4	56*	i
Cc1occc1C(=O)Nc1cccc([N+](=O)[O-])c1C	i	-6	11	i
Clc1ccc(Cl)c(OCCCCN2CCNCC2)c1	i	-4	60*	i
SMILES	CHT allo act	PolyA inh	T cruzi inh	CHT block
O=C(CNc1cccc([N+](=O)[O-])c1)N/N=C/c1ccc([N+](=O)[O-])o1	i	-3	68*	i
COc1ccc(C(CC(=O)Nc2ccc(F)cc2)c2ccccc2)cc1 (stereo not given)	i	-1	17	i
Cc1ccc(C)c2nc3sc(C(=O)N4CCCc5ccccc54)c(N)c3cc12	i	2	66*	i
O=C(CC(Sc1ccc(Br)cc1)C(=O)O)c1ccc(Br)cc1 (stereo not given)	i	19	55*	-7*
CCOc1ccc2nc(NC(=O)CSc3nnnn3C3CCCCC3)sc2c1	i	7	56*	i
O=[N+]([O-])c1ccc(/C=N/Nc2nc(N3CCCCC3)nc(N3CCCCC3)n2)cc1	i	-10	9	i
COc1ccc(NC(=O)c2cccnc2)c(OC)c1	i	28	2	i
CC(C)(C)C(=O)Cn1ncc(Br)c(Br)c1=O	x	5	61*	x
CCOc1ccc(-n2c(-c3ccc(Cl)cc3)c[n+]3c2SCC3)cc1	i	2	62*	i
O=c1c2ccccc2[nH]c(=S)n1CCCN1CCN(c2ccccc2)CC1	i	-4	58*	i
COc1ccc(C(=O)C2CCCN(C(=O)c3csc(C(C)=O)c3)C2)c(C)c1 (stereo not given)	i	-2	-10	i
COCCCn1c(N)c(-c2nc3ccccc3n2C)c2nc3ccccc3nc21	i	-34	20	i
O=[N+]([O-])c1cccc(COc2ncnc3cc([N+](=O)[O-])ccc23)c1	i	10	64*	i
COC(=O)Cn1c(CN2CCN(C(=O)c3ccco3)CC2)nc2c1c(=O)n(C)c(=O)n2C	i	0	-10	i
O=C(O)c1ccccc1NS(=O)(=O)c1ccc2c3c(cccc13)C(=O)N2	i	-7	-9	i
Oc1ccc(/C=N/Nc2nn3cnnc3c3ccccc23)cc1	i	-23	-11	i
c1ccc(Oc2nc(-c3ccccn3)nc3ccccc23)cc1	i	-4	65*	i
Cc1ccc(C(=O)N2CCCC(CCC(=O)NCc3ccccc3F)C2)cn1 (stereo not given)	i	0	-9	i
COc1cccc(C(=O)Nc2cc(C)nn2-c2ccccc2)c1OC	i	-15	3	i
Cc1ccc2c(c1)C1CN(C)CCC1N2C(=O)c1cccc(S(=O)(=O)N2CC(C)CC(C)C2)c1 (stereo not given)	i	22	80*	i
COCCn1c(SCC(=O)Nc2cc(C)on2)nc2c(c1=O)SCC2	i	-13	6	i
O=[N+]([O-])c1cccc(S(=O)(=O)NCCCn2ccnc2)c1	i	-2	-3	i
CCN(CC)CCNC(=S)Nc1ccc2nc(N3CCOCC3)cc(C)c2c1	i	20	-12	i
O=C(c1cc(COc2c(F)cccc2F)on1)N1CCC(c2ccccc2Cl)C1 (stereo not given)	i	12	15	i
Cc1ccc(S(=O)(=O)c2nnn3c2nc(NC2CCN(Cc4ccccc4)CC2)c2ccccc23)cc1C	i	14	59*	i
CCC1=[N+](CC(=O)c2ccc(Br)cc2)CCn2c(C)ccc21	i	9	8	i
O=C(NCC(c1cccnc1)N1CCN(c2ccc(F)cc2)CC1)c1ccco1 (stereo not given)	i	0	60*	i
CCn1c(SCC(N)=O)nc2sc3c(c2c1=O)CCN(C)C3	7.9*	9	x	i
